ChEMBL document CHEMBL3421541, “Benzaldehyde Schiff bases regulation to the metabolism, hemolysis, and virulence genes expression in vitro and their structure-microbicidal activity relationship” (2015)
≈ marks a conversion by molar mass, not a printed value. Calls of active or inactive are those of the source.

Assays:
Escherichia coli [1] = assay: Antibacterial activity against Escherichia coli assessed as growth inhibition at 100 umol/L after 8 hrs by ELISA plate reader analysis relative to control; type: functional; settings: read-out: GI
In short: (§1)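 Bacteria were seeded at 1×10^5 CFU/mL in LB, and compound was added to 100 µmol/L final. Compounds came from DMSO stock, with DMSO ≤1% (v/v) final. Cultures were shaken at 37 °C for 8 h and read at OD450. Inhibition % = (OD vehicle control − OD sample)/OD vehicle control × 100. Values are the mean of three independent experiments.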

Staphylococcus aureus [2] = assay: Antibacterial activity against Staphylococcus aureus assessed as lowest concentration required to reduce growth by 1% after 8 hrs by ELISA plate reader analysis relative to control; type: functional
In short: (§2)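 MBC was found by broth microdilution. Inocula of 1×10^5 CFU/mL in LB were shaken at 37 °C with a series of compound concentrations, then read at OD450. MBC was defined as the lowest concentration reducing growth by 1% versus the inoculum control. Three independent experiments were run.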

Bacillus subtilis [3] = assay: Antibacterial activity against Bacillus subtilis assessed as lowest concentration required to reduce growth by 1% after 8 hrs by ELISA plate reader analysis relative to control; type: functional; in short: as §2
Staphylococcus aureus [4] = assay: Antibacterial activity against Staphylococcus aureus assessed as growth inhibition at 100 umol/L after 8 hrs by ELISA plate reader analysis relative to control; type: functional; settings: read-out: GI; in short: as §1
Bacillus subtilis [5] = assay: Antibacterial activity against Bacillus subtilis assessed as growth inhibition at 100 umol/L after 8 hrs by ELISA plate reader analysis relative to control; type: functional; settings: read-out: GI; in short: as §1
Escherichia coli [6] = assay: Downregulation of tsh gene expression in Escherichia coli at 50 umol/L after 8 hrs by semi-quantitative RT-PCR analysis relative to control; type: functional, organism-based
In short: (§3)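 E. coli at 2×10^7 CFU/mL in LB was exposed to 50 µmol/L compound, or LB alone, for 8 h at 37 °C. Total RNA was then analysed by TaqMan real-time RT-PCR or semi-quantitative RT-PCR. Transcripts were normalised to gapA. Fold change is relative to time-matched medium-only cultures.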

Escherichia coli [7] = assay: Downregulation of IroD gene expression in Escherichia coli at 50 umol/L after 8 hrs by semi-quantitative RT-PCR analysis relative to control; type: functional, organism-based; in short: as §3
Escherichia coli [8] = assay: Downregulation of tsh gene expression in Escherichia coli at 50 umol/L after 8 hrs by real-time RT-PCR analysis relative to control; type: functional, organism-based; in short: as §3
Escherichia coli [9] = assay: Upregulation of acrA gene expression in Escherichia coli at 50 umol/L after 8 hrs by semi-quantitative RT-PCR analysis relative to control; type: functional, organism-based; in short: as §3
Escherichia coli [10] = assay: Upregulation of acrA gene expression in Escherichia coli at 50 umol/L after 8 hrs by real-time RT-PCR analysis relative to control; type: functional, organism-based; in short: as §3
Escherichia coli [11] = assay: Upregulation of cysB gene expression in Escherichia coli at 50 umol/L after 8 hrs by real-time RT-PCR analysis relative to control; type: functional, organism-based; in short: as §3
Escherichia coli [12] = assay: Upregulation of cysB gene expression in Escherichia coli at 50 umol/L after 8 hrs by semi-quantitative RT-PCR analysis relative to control; type: functional, organism-based; in short: as §3
Escherichia coli [13] = assay: Antibacterial activity against Escherichia coli assessed as lowest concentration required to reduce growth by 1% after 8 hrs by ELISA plate reader analysis relative to control; type: functional; in short: as §2
Escherichia coli [14] = assay: Downregulation of IroD gene expression in Escherichia coli at 50 umol/L after 8 hrs by real-time RT-PCR analysis relative to control; type: functional, organism-based; in short: as §3
Staphylococcus aureus [15] = assay: Upregulation of sbi gene expression in Staphylococcus aureus at 50 umol/L after 8 hrs by real-time RT-PCR analysis relative to control; type: functional, organism-based
In short: (§4)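 S. aureus ATCC 25923 at 2×10^7 CFU/mL in LB was exposed to 50 µmol/L compound, or LB alone, for 8 h at 37 °C. Total RNA was analysed by TaqMan real-time RT-PCR or semi-quantitative RT-PCR, normalised to gyrB. Fold change is versus time-matched medium-only cultures, with data pooled from three experiments.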

Staphylococcus aureus [16] = assay: Upregulation of sbi gene expression in Staphylococcus aureus at 50 umol/L after 8 hrs by semi-quantitative RT-PCR analysis relative to control; type: functional, organism-based; in short: as §4
Staphylococcus aureus [17] = assay: Downregulation of mecA gene expression in Staphylococcus aureus at 50 umol/L after 8 hrs by semi-quantitative RT-PCR analysis relative to control; type: functional; in short: as §4
Staphylococcus aureus [18] = assay: Downregulation of mecA gene expression in Staphylococcus aureus at 50 umol/L after 8 hrs by real-time RT-PCR analysis relative to control; type: functional; in short: as §4
Staphylococcus aureus [19] = assay: Upregulation of hla gene expression in Staphylococcus aureus at 50 umol/L after 8 hrs by real-time RT-PCR analysis relative to control; type: functional, organism-based; in short: as §4
Staphylococcus aureus [20] = assay: Upregulation of hla gene expression in Staphylococcus aureus at 50 umol/L after 8 hrs by semi-quantitative RT-PCR analysis relative to control; type: functional, organism-based; in short: as §4
Escherichia coli [21] = assay: Downregulation of cysB gene expression in Escherichia coli at 50 umol/L after 8 hrs by real-time RT-PCR analysis relative to control; type: functional, organism-based; in short: as §3
Escherichia coli [22] = assay: Downregulation of acrA gene expression in Escherichia coli at 50 umol/L after 8 hrs by semi-quantitative RT-PCR analysis relative to control; type: functional, organism-based; in short: as §3
Escherichia coli [23] = assay: Downregulation of cysB gene expression in Escherichia coli at 50 umol/L after 8 hrs by semi-quantitative RT-PCR analysis relative to control; type: functional, organism-based; in short: as §3
Escherichia coli [24] = assay: Downregulation of acrA gene expression in Escherichia coli at 50 umol/L after 8 hrs by real-time RT-PCR analysis relative to control; type: functional, organism-based; in short: as §3

O=C(N/N=C/c1ccccc1O)c1ccncc1 [SALINAZID]
inhibition of growth at 100 µM (Escherichia coli [1]): 6.81%

CN[C@@H]1[C@H](O[C@H]2[C@H](O[C@H]3[C@H](O)[C@@H](O)[C@H](N=C(N)N)[C@@H](O)[C@@H]3N=C(N)N)O[C@@H](C)[C@]2(O)C=O)O[C@@H](CO)[C@H](O)[C@H]1O [STREPTOMYCIN]
MBC (Staphylococcus aureus [2]): 1.3 µM (≈ 0.756 µg/mL)
MBC (Bacillus subtilis [3]): 2.1 µM (≈ 1.22 µg/mL)
inhibition of growth at 100 µM (Staphylococcus aureus [4]): 97%
inhibition of growth at 100 µM (Bacillus subtilis [5]): 94.1%

O=C(N/N=C/c1cc(Br)ccc1O)c1ccncc1
Activity (Escherichia coli [6]): Active
Activity (Escherichia coli [7]): Active
inhibition of growth at 100 µM (Escherichia coli [1]): 95.8%
Activity (Escherichia coli [8]): Active
Activity (Escherichia coli [9]): Active
Activity (Escherichia coli [10]): Active
Activity (Escherichia coli [11]): Active
Activity (Escherichia coli [12]): Active
MBC (Escherichia coli [13]): 3.2 µM (≈ 1.02 µg/mL)
Activity (Escherichia coli [14]): Active

O=C(COc1ccc(Cl)cc1)N/N=C/c1ccccc1O
inhibition of growth at 100 µM (Escherichia coli [1]): 0.23%

CC1(C)S[C@@H]2[C@H](NC(=O)[C@H](N)c3ccccc3)C(=O)N2[C@H]1C(=O)O [AMPICILLIN]
inhibition of growth at 100 µM (Escherichia coli [1]): 99.3%
MBC (Escherichia coli [13]): 1.8 µM (≈ 0.629 µg/mL)

COc1ccc(CC(=O)N/N=C/c2cc(Br)ccc2O)cc1
inhibition of growth at 100 µM (Bacillus subtilis [5]): 1.01%

COc1ccc(CC(=O)N/N=C/c2cc([N+](=O)[O-])ccc2O)cc1
inhibition of growth at 100 µM (Escherichia coli [1]): 5.57%

O=C(COc1ccc(Cl)cc1)N/N=C/c1ccc(OCc2ccccc2)c(OCc2ccccc2)c1
Activity (Staphylococcus aureus [15]): Active
MBC (Staphylococcus aureus [2]): 1.4 µM (≈ 0.701 µg/mL)
inhibition of growth at 100 µM (Escherichia coli [1]): 17.6%
inhibition of growth at 100 µM (Staphylococcus aureus [4]): 99.5%
Activity (Staphylococcus aureus [16]): Active
inhibition of growth at 100 µM (Bacillus subtilis [5]): 6.21%
fold change (FC) (Staphylococcus aureus [17]): 2
fold change (FC) (Staphylococcus aureus [18]): 2
Activity (Staphylococcus aureus [19]): Active
Activity (Staphylococcus aureus [20]): Active

O=C(N/N=C/c1cc([N+](=O)[O-])ccc1O)c1ccncc1
inhibition of growth at 100 µM (Escherichia coli [1]): 41.8%

O=C(COc1ccc(Cl)cc1)N/N=C/c1cc(Br)ccc1O
Activity (Escherichia coli [21]): Active
Activity (Escherichia coli [22]): Active
Activity (Escherichia coli [6]): Active
Activity (Escherichia coli [7]): Active
inhibition of growth at 100 µM (Escherichia coli [1]): 73.2%
Activity (Escherichia coli [8]): Active
Activity (Escherichia coli [23]): Active
inhibition of growth at 100 µM (Bacillus subtilis [5]): 15.9%
MBC (Escherichia coli [13]): 18.4 µM (≈ 7.06 µg/mL)
Activity (Escherichia coli [24]): Active
Activity (Escherichia coli [14]): Active
